Experimental data from publication PMC3379667 (Diabetes, 2012).
No end group written: not given here.

Columns and labels:
[1] = test system: humans with NGT, IGT, or T2DM; test: Graded glucose infusion; format: in vivo, human; conditions: for increase of ISR iAUC during the first 40 min compared with albumin: P ≤0.0005; for increase of 240-min ISR iAUC/glucose iAUC compared with albumin: P ≤0.007 vs. albumin
Procedure, shortened: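 Subjects fasted 10 h. Arterialized venous blood was drawn from a hand heated to 50–55°C. Glucose ≥120 mg/dL was lowered to 100–120 mg/dL with IV insulin (∼0.01 units/kg every 30 min), then held stable 20 min. Four blinded 240-min GGIs ≥2 weeks apart gave IV peptide or albumin (peptides 4 pmol·kg−1·min−1 in saline/1% albumin). Glucose measured by glucose oxidase; C-peptide by chemiluminescent immunometric assay; ISR by stochastic deconvolution; iAUCs; mixed-effects models, one-tailed t tests.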

[2] = test system: humans with NGT, IGT, or T2DM; test: Symptomatic effects of peptide infusions; format: in vivo, human; conditions: all three groups; for subjects with mild diarrhea and/or loose stools: within several hours of the infusion
[3] = test system: healthy individuals and persons with T2DM; conditions: iv infusion 4 pmol/kg/min, cited from earlier work
[4] = Plasma IR-GIP and IR-xenin levels during and after peptide infusion; format: in vivo; conditions: human, iv, 4 pmol ⋅ kg^−1 ⋅ min^−1
Procedure, shortened: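 Peptides were infused IV at 4 pmol·kg−1·min−1 in saline with 1% albumin during the graded glucose infusion. Plasma IR-GIP was measured by total-GIP ELISA and IR-xenin by an in-house ELISA. IR-xenin half-life came from levels sampled after infusions stopped (n = 6).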

healthy humans = conditions: intravenous infusion of neurotensin alone; cited from earlier work

| subjects with mild diarrhea and/or loose stools [2] [%] | half-life [4] [min] | Compound | ISR iAUC during the first 40 min of the GGI ([1]; subjects with IGT, G+X vs GIP alone P = 0.002) | increase of ISR iAUC during the first 40 min compared with albumin ([1]; subjects with IGT) [fold] | increase of 240-min ISR iAUC/glucose iAUC compared with albumin ([1]; subjects with IGT) [fold] | time of peak early insulin secretory response (ISR) ([1]; subjects with IGT, time into the infusions) [min] | ISR iAUC during the first 40 min of the GGI ([1]; subjects with NGT, G+X vs GIP alone P = 0.048) | increase of ISR iAUC during the first 40 min compared with albumin ([1]; subjects with NGT) [fold] | increase of 240-min ISR iAUC/glucose iAUC compared with albumin ([1]; subjects with NGT) [fold] | time of peak early insulin secretory response (ISR) ([1]; subjects with NGT, time into the GGI) [min] | ISR iAUC during the first 40 min of the GGI ([1]; subjects with T2DM, G+X vs GIP alone P = 0.18) | increase of ISR iAUC during the first 40 min compared with albumin ([1]; subjects with T2DM) [fold] | increase of 240-min ISR iAUC/glucose iAUC compared with albumin ([1]; subjects with T2DM) [fold] | increase of resting heart rate [2] | reduction of mean arterial blood pressure [2] | increase of insulin release during a hyperglycemic clamp ([3]; healthy individuals) | effect on insulin release during a hyperglycemic clamp ([3]; persons with T2DM) | change in blood pressure or plasma levels of glucose, insulin, or glucagon (healthy humans) |
| --- | --- | --- | --- | --- | --- | --- | --- | --- | --- | --- | --- | --- | --- | --- | --- | --- | --- | --- |
| 14 |  | CC[C@H](C)[C@H](NC(=O)[C@H](CO)NC(=O)[C@H](Cc1ccc(O)cc1)NC(=O)[C@H](CC(=O)O)NC(=O)[C@H](CO)NC(=O)[C@@H](NC(=O)[C@H](Cc1ccccc1)NC(=O)[C@@H](NC(=O)CNC(=O)[C@H](CCC(=O)O)NC(=O)[C@H](C)NC(=O)[C@@H](N)Cc1ccc(O)cc1)[C@@H](C)O)[C@@H](C)CC)C(=O)N[C@@H](C)C(=O)N[C@@H](CCSC)C(=O)N[C@@H](CC(=O)O)C(=O)N[C@@H](CCCCN)C(=O)N[C@H](C(=O)N[C@@H](Cc1c[nH]cn1)C(=O)N[C@@H](CCC(N)=O)C(=O)N[C@@H](CCC(N)=O)C(=O)N[C@@H](CC(=O)O)C(=O)N[C@@H](Cc1ccccc1)C(=O)N[C@H](C(=O)N[C@@H](CC(N)=O)C(=O)N[C@@H](Cc1c[nH]c2ccccc12)C(=O)N[C@@H](CC(C)C)C(=O)N[C@@H](CC(C)C)C(=O)N[C@@H](C)C(=O)N[C@@H](CCC(N)=O)C(=O)N[C@@H](CCCCN)C(=O)NCC(=O)N[C@@H](CCCCN)C(=O)N[C@@H](CCCCN)C(=O)N[C@@H](CC(N)=O)C(=O)N[C@@H](CC(=O)O)C(=O)N[C@@H](Cc1c[nH]c2ccccc12)C(=O)N[C@@H](CCCCN)C(=O)N[C@@H](Cc1c[nH]cn1)C(=O)N[C@@H](CC(N)=O)C(=O)N[C@H](C(=O)N[C@H](C(=O)N[C@@H](CCC(N)=O)C(=O)O)[C@@H](C)O)[C@@H](C)CC)C(C)C)[C@@H](C)CC [GIP, glucose-dependent insulinotropic polypeptide] | 10,016 ± 1,524 pmol insulin secreted/40 min | 6.1 | 1.5 | 20 | 7,998 ± 1,263 pmol insulin secreted/40 min | 4.6 | 1.7 | ≤ 10 | 10,062 ± 2,290 pmol insulin secreted/40 min | 8.7 | 1.9 | ~8 bpm | 10–15 mmHg | approximately fourfold | ineffective |  |
| 21 | 2.5 ± 0.3 | MLTKFETKSARVKGLSFHPKRPWIL [xenin-25, Xenin-25] |  |  |  |  |  |  |  |  |  |  |  | no effect | no effect |  |  |  |
|  |  | neurotensin |  |  |  |  |  |  |  |  |  |  |  |  |  |  |  | no significant change |
